test system: CCRF-CEM; assay: Anticancer activity against human CCRF-CEM cells assessed as cell growth at 10^-5 M after 48 hrs by SRB assay; format: functional; settings: read-out: Activity
Method in brief: (§1)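 NCI-60 single-dose screen at one concentration. Cells grown in RPMI 1640 with 5% FBS and 2 mM L-glutamine, plated at 5000–40,000 cells/well, and pre-incubated 24 h at 37 °C in 5% CO2 before DMSO-dissolved drug was added. Cells fixed with TCA, SRB-stained, absorbance read at 515 nm. Percent growth calculated against time-zero and untreated control plates.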

SMILES	growth at 10 µM [%]
O=C(NCCNc1nccc(-c2c(-c3cccc(O)c3)nc3sccn23)n1)Nc1cc(C(F)(F)F)cc(C(F)(F)F)c1	39.1

test system: RPMI-8226; assay: Anticancer activity against human RPMI8226 cells assessed as cell growth at 10^-5 M after 48 hrs by SRB assay; format: functional; settings: RPMI-8226, 48 h, read-out: Activity

SMILES	growth at 10 µM [%]
O=C(NCCNc1nccc(-c2c(-c3cccc(O)c3)nc3sccn23)n1)Nc1cc(C(F)(F)F)cc(C(F)(F)F)c1	45.7

test system: EKVX; assay: Anticancer activity against human EKVX cells assessed as cell growth at 10^-5 M after 48 hrs by SRB assay; format: functional; settings: read-out: Activity; method in brief: as §1

SMILES	growth at 10 µM [%]
O=C(NCCNc1nccc(-c2c(-c3cccc(O)c3)nc3sccn23)n1)Nc1cc(C(F)(F)F)cc(C(F)(F)F)c1	52.2

test system: HOP-62; assay: Anticancer activity against human HOP62 cells assessed as cell growth at 10^-5 M after 48 hrs by SRB assay; format: functional; settings: HOP-62, 48 h, read-out: Activity; method in brief: as §1

SMILES	growth at 10 µM [%]
O=C(NCCNc1nccc(-c2c(-c3cccc(O)c3)nc3sccn23)n1)Nc1cc(C(F)(F)F)cc(C(F)(F)F)c1	118

test system: HOP-92; assay: Anticancer activity against human HOP92 cells assessed as cell growth at 10^-5 M after 48 hrs by SRB assay; format: functional; settings: HOP-92, 48 h, read-out: Activity; method in brief: as §1

SMILES	growth at 10 µM [%]
O=C(NCCNc1nccc(-c2c(-c3cccc(O)c3)nc3sccn23)n1)Nc1cc(C(F)(F)F)cc(C(F)(F)F)c1	74.4

test system: NCI-H226; assay: Anticancer activity against human NCI-H226 cells assessed as cell growth at 10^-5 M after 48 hrs by SRB assay; format: functional; settings: NCI-H226, 48 h, read-out: Activity

SMILES	growth at 10 µM [%]
O=C(NCCNc1nccc(-c2c(-c3cccc(O)c3)nc3sccn23)n1)Nc1cc(C(F)(F)F)cc(C(F)(F)F)c1	101

test system: NCI-H23; assay: Anticancer activity against human NCI-H23 cells assessed as cell growth at 10^-5 M after 48 hrs by SRB assay; format: functional; settings: NCI-H23, 48 h, read-out: Activity

SMILES	growth at 10 µM [%]
O=C(NCCNc1nccc(-c2c(-c3cccc(O)c3)nc3sccn23)n1)Nc1cc(C(F)(F)F)cc(C(F)(F)F)c1	90.9

test system: NCI-H322M; assay: Anticancer activity against human NCI-H322M cells assessed as cell growth at 10^-5 M after 48 hrs by SRB assay; format: functional; settings: read-out: Activity

SMILES	growth at 10 µM [%]
O=C(NCCNc1nccc(-c2c(-c3cccc(O)c3)nc3sccn23)n1)Nc1cc(C(F)(F)F)cc(C(F)(F)F)c1	87

test system: NCI-H522; assay: Anticancer activity against human NCI-H522 cells assessed as cell growth at 10^-5 M after 48 hrs by SRB assay; format: functional; settings: NCI-H522, 48 h, read-out: Activity

SMILES	growth at 10 µM [%]
O=C(NCCNc1nccc(-c2c(-c3cccc(O)c3)nc3sccn23)n1)Nc1cc(C(F)(F)F)cc(C(F)(F)F)c1	69.5

test system: HCT-116; assay: Anticancer activity against human HCT116 cells assessed as cell growth at 10^-5 M after 48 hrs by SRB assay; format: functional; settings: HCT-116, 48 h, read-out: Activity; method in brief: as §1

SMILES	growth at 10 µM [%]
O=C(NCCNc1nccc(-c2c(-c3cccc(O)c3)nc3sccn23)n1)Nc1cc(C(F)(F)F)cc(C(F)(F)F)c1	66.3

test system: HCT-15; assay: Anticancer activity against human HCT15 cells assessed as cell growth at 10^-5 M after 48 hrs by SRB assay; format: functional; settings: HCT-15, 48 h, read-out: Activity; method in brief: as §1

SMILES	growth at 10 µM [%]
O=C(NCCNc1nccc(-c2c(-c3cccc(O)c3)nc3sccn23)n1)Nc1cc(C(F)(F)F)cc(C(F)(F)F)c1	79.2

test system: HT-29; assay: Anticancer activity against human HT-29 cells assessed as cell growth at 10^-5 M after 48 hrs by SRB assay; format: functional; settings: HT-29, 48 h, read-out: Activity; method in brief: as §1

SMILES	growth at 10 µM [%]
O=C(NCCNc1nccc(-c2c(-c3cccc(O)c3)nc3sccn23)n1)Nc1cc(C(F)(F)F)cc(C(F)(F)F)c1	63.1

test system: KM12; assay: Anticancer activity against human KM12 cells assessed as cell growth at 10^-5 M after 48 hrs by SRB assay; format: functional; settings: KM12, 48 h, read-out: Activity; method in brief: as §1

SMILES	growth at 10 µM [%]
O=C(NCCNc1nccc(-c2c(-c3cccc(O)c3)nc3sccn23)n1)Nc1cc(C(F)(F)F)cc(C(F)(F)F)c1	43.1

test system: SF-268; assay: Anticancer activity against human SF268 cells assessed as cell growth at 10^-5 M after 48 hrs by SRB assay; format: functional; settings: SF-268, 48 h, read-out: Activity

SMILES	growth at 10 µM [%]
O=C(NCCNc1nccc(-c2c(-c3cccc(O)c3)nc3sccn23)n1)Nc1cc(C(F)(F)F)cc(C(F)(F)F)c1	69.4

test system: SF-539; assay: Anticancer activity against human SF539 cells assessed as cell growth at 10^-5 M after 48 hrs by SRB assay; format: functional; settings: SF-539, 48 h, read-out: Activity

SMILES	growth at 10 µM [%]
O=C(NCCNc1nccc(-c2c(-c3cccc(O)c3)nc3sccn23)n1)Nc1cc(C(F)(F)F)cc(C(F)(F)F)c1	96.5

test system: SNB-75; assay: Anticancer activity against human SNB75 cells assessed as cell growth at 10^-5 M after 48 hrs by SRB assay; format: functional; settings: SNB-75, 48 h, read-out: Activity
Method in brief: (§2)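 NCI-60 single-dose screen: cells in RPMI 1640 with 5% FBS and 2 mM L-glutamine, plated at 5000–40,000 cells/well by doubling time, and preincubated 24 h at 37 °C. Compound given at one concentration from DMSO stock. Cells TCA-fixed and SRB-stained, absorbance at 515 nm. Percent growth relative to time-zero and untreated controls; inhibition % = 100 − growth %.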

SMILES	growth at 10 µM [%]
O=C(NCCNc1nccc(-c2c(-c3cccc(O)c3)nc3sccn23)n1)Nc1cc(C(F)(F)F)cc(C(F)(F)F)c1	66.1

test system: U-251; assay: Anticancer activity against human U251 cells assessed as cell growth at 10^-5 M after 48 hrs by SRB assay; format: functional; settings: U-251, 48 h, read-out: Activity; method in brief: as §2

SMILES	growth at 10 µM [%]
O=C(NCCNc1nccc(-c2c(-c3cccc(O)c3)nc3sccn23)n1)Nc1cc(C(F)(F)F)cc(C(F)(F)F)c1	77

test system: LOX IMVI; assay: Anticancer activity against human LOXIMVI cells assessed as cell growth at 10^-5 M after 48 hrs by SRB assay; format: functional; settings: read-out: Activity; method in brief: as §1

SMILES	growth at 10 µM [%]
O=C(NCCNc1nccc(-c2c(-c3cccc(O)c3)nc3sccn23)n1)Nc1cc(C(F)(F)F)cc(C(F)(F)F)c1	60.6

test system: Malme-3M; assay: Anticancer activity against human MALME-3M cells assessed as cell growth at 10^-5 M after 48 hrs by SRB assay; format: functional; settings: read-out: Activity; method in brief: as §1

SMILES	growth at 10 µM [%]
O=C(NCCNc1nccc(-c2c(-c3cccc(O)c3)nc3sccn23)n1)Nc1cc(C(F)(F)F)cc(C(F)(F)F)c1	60.5

test system: SK-MEL-2; assay: Anticancer activity against human SK-MEL-2 cells assessed as cell growth at 10^-5 M after 48 hrs by SRB assay; format: functional; settings: SK-MEL-2, 48 h, read-out: Activity

SMILES	growth at 10 µM [%]
O=C(NCCNc1nccc(-c2c(-c3cccc(O)c3)nc3sccn23)n1)Nc1cc(C(F)(F)F)cc(C(F)(F)F)c1	110

test system: OVCAR-3; assay: Anticancer activity against human OVCAR3 cells assessed as cell growth at 10^-5 M after 48 hrs by SRB assay; format: functional; settings: OVCAR-3, 48 h, read-out: Activity

SMILES	growth at 10 µM [%]
O=C(NCCNc1nccc(-c2c(-c3cccc(O)c3)nc3sccn23)n1)Nc1cc(C(F)(F)F)cc(C(F)(F)F)c1	82.2

test system: OVCAR-5; assay: Anticancer activity against human OVCAR5 cells assessed as cell growth at 10^-5 M after 48 hrs by SRB assay; format: functional; settings: OVCAR-5, 48 h, read-out: Activity

SMILES	growth at 10 µM [%]
O=C(NCCNc1nccc(-c2c(-c3cccc(O)c3)nc3sccn23)n1)Nc1cc(C(F)(F)F)cc(C(F)(F)F)c1	96.5

test system: OVCAR-8; assay: Anticancer activity against human OVCAR8 cells assessed as cell growth at 10^-5 M after 48 hrs by SRB assay; format: functional; settings: OVCAR-8, 48 h, read-out: Activity

SMILES	growth at 10 µM [%]
O=C(NCCNc1nccc(-c2c(-c3cccc(O)c3)nc3sccn23)n1)Nc1cc(C(F)(F)F)cc(C(F)(F)F)c1	52.8

test system: SK-OV-3; assay: Anticancer activity against human SKOV3 cells assessed as cell growth at 10^-5 M after 48 hrs by SRB assay; format: functional; settings: SK-OV-3, 48 h, read-out: Activity

SMILES	growth at 10 µM [%]
O=C(NCCNc1nccc(-c2c(-c3cccc(O)c3)nc3sccn23)n1)Nc1cc(C(F)(F)F)cc(C(F)(F)F)c1	89.3

test system: 786-0; assay: Anticancer activity against human 786-0 cells assessed as cell growth at 10^-5 M after 48 hrs by SRB assay; format: functional; settings: 786-0, 48 h, read-out: Activity; method in brief: as §1

SMILES	growth at 10 µM [%]
O=C(NCCNc1nccc(-c2c(-c3cccc(O)c3)nc3sccn23)n1)Nc1cc(C(F)(F)F)cc(C(F)(F)F)c1	82

test system: A498; assay: Anticancer activity against human A498 cells assessed as cell growth at 10^-5 M after 48 hrs by SRB assay; format: functional; settings: A498, 48 h, read-out: Activity; method in brief: as §1

SMILES	growth at 10 µM [%]
O=C(NCCNc1nccc(-c2c(-c3cccc(O)c3)nc3sccn23)n1)Nc1cc(C(F)(F)F)cc(C(F)(F)F)c1	86

test system: ACHN; assay: Anticancer activity against human ACHN cells assessed as cell growth at 10^-5 M after 48 hrs by SRB assay; format: functional; settings: read-out: Activity; method in brief: as §1

SMILES	growth at 10 µM [%]
O=C(NCCNc1nccc(-c2c(-c3cccc(O)c3)nc3sccn23)n1)Nc1cc(C(F)(F)F)cc(C(F)(F)F)c1	65.9

test system: UO-31; assay: Anticancer activity against human UO31 cells assessed as cell growth at 10^-5 M after 48 hrs by SRB assay; format: functional; settings: UO-31, 48 h, read-out: Activity; method in brief: as §2

SMILES	growth at 10 µM [%]
O=C(NCCNc1nccc(-c2c(-c3cccc(O)c3)nc3sccn23)n1)Nc1cc(C(F)(F)F)cc(C(F)(F)F)c1	73.1

test system: DU-145; assay: Anticancer activity against human DU145 cells assessed as cell growth at 10^-5 M after 48 hrs by SRB assay; format: functional; settings: DU-145, 48 h, read-out: Activity; method in brief: as §1

SMILES	growth at 10 µM [%]
O=C(NCCNc1nccc(-c2c(-c3cccc(O)c3)nc3sccn23)n1)Nc1cc(C(F)(F)F)cc(C(F)(F)F)c1	97.1

test system: MCF7; assay: Anticancer activity against human MCF7 cells assessed as cell growth at 10^-5 M after 48 hrs by SRB assay; format: functional; settings: MCF7, 48 h, read-out: Activity; method in brief: as §1

SMILES	growth at 10 µM [%]
O=C(NCCNc1nccc(-c2c(-c3cccc(O)c3)nc3sccn23)n1)Nc1cc(C(F)(F)F)cc(C(F)(F)F)c1	67.5

test system: MDA-MB-231; assay: Anticancer activity against human MDA-MB-231 cells assessed as cell growth at 10^-5 M after 48 hrs by SRB assay; format: functional; settings: MDA-MB-231, 48 h, read-out: Activity; method in brief: as §1

SMILES	growth at 10 µM [%]
O=C(NCCNc1nccc(-c2c(-c3cccc(O)c3)nc3sccn23)n1)Nc1cc(C(F)(F)F)cc(C(F)(F)F)c1	41.4

test system: BT-549; assay: Anticancer activity against human BT549 cells assessed as cell growth at 10^-5 M after 48 hrs by SRB assay; format: functional; settings: BT-549, 48 h, read-out: Activity; method in brief: as §1

SMILES	growth at 10 µM [%]
O=C(NCCNc1nccc(-c2c(-c3cccc(O)c3)nc3sccn23)n1)Nc1cc(C(F)(F)F)cc(C(F)(F)F)c1	87.6

test system: T47D; assay: Anticancer activity against human T47D cells assessed as cell growth at 10^-5 M after 48 hrs by SRB assay; format: functional; settings: read-out: Activity; method in brief: as §2

SMILES	growth at 10 µM [%]
O=C(NCCNc1nccc(-c2c(-c3cccc(O)c3)nc3sccn23)n1)Nc1cc(C(F)(F)F)cc(C(F)(F)F)c1	72

From ChEMBL document CHEMBL1914423, “New imidazo[2,1-b]thiazole derivatives: synthesis, in vitro anticancer evaluation, and in silico studies” (Eur J Med Chem, 2011)
